Bioassay records (PubChem BioAssay)
Compounds with a hit are over-represented: about 2.2% of the library has one in this group of screens.
dFosB act: activators of delta FosB homodimer, primary screen, biochemical, fluorescence polarization, TAMRA-CDK5 oligo, single point. 340,000 compounds, 0.99% hits. purified delta FosB; percent of positive-control signal above neutral wells. Protein FosB (Mus musculus), P13346. activation, % at 25 µM;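 active means mean activation above about 17%, with every replicate also reaching it, limit read from the data, passing the limit was not always enough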
Target sequence (P13346 whole entry, looked up): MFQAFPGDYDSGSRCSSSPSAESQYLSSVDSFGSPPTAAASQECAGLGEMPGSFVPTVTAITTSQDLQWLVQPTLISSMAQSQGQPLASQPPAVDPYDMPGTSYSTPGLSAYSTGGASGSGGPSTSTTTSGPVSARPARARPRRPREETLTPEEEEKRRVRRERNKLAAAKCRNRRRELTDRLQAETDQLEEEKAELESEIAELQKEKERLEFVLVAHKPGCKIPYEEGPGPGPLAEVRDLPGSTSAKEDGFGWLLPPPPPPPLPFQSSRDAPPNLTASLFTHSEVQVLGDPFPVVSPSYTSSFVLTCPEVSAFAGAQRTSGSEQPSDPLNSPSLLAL
FGF22 binding: binders of human FGF22 protein, primary screen, FGF22 synaptogenesis inhibitor project, biophysical, thermal shift, single point. 340,000 compounds, 1.5% hits. AID 651658, 2012. recombinant FGF22 thermal shift, SYPRO orange fluorescence; percent of sucrose octasulfate shift, DMSO zero. activity (Tm shift, normalised), % at 9.99 µM;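 active means mean Tm shift, scaled 0 neutral to 100 positive control, at about 1.3% or above, every replicate too, limit read from the data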
Target sequence (Q9HCT0 whole entry, looked up): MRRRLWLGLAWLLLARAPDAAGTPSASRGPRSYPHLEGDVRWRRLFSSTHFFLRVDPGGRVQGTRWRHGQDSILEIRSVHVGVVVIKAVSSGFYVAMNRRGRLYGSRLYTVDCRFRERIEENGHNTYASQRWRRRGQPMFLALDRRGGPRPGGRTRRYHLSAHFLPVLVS
S100A4 MyoIIA: inhibitors of S100A4-myosin IIA peptide binding, primary screen, biochemical, fluorescence polarization, TAMRA-MyoIIA peptide; Protein S100-A4 (Homo sapiens), P26447; AID 652163, 2013; inhibition, % at 10.7 µM; 360,000 compounds, 0.14% hits;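 active means mean inhibition of at least 70% across replicates, with every replicate also reaching that level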
Target sequence (P26447 whole entry, looked up): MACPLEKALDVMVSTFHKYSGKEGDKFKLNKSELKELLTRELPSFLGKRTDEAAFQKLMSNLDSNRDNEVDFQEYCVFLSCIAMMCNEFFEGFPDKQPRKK
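Material: S100A4 monomer protein | Medium: HEPES pH 7.2 with CaCl2, KCl, NaCl, DTT, Triton | Reagent: Labelled myosin peptide probe, 5 nM | Doses: One dose per compound | Times: 5 min incubation before reading | Benchmarks: Neutral control DMSO, positive control TFP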
F508del corr: F508del CFTR correction, initial screen, CFBE line, single point | CFBE cells, YFP halide quenching; stimulated with forskolin plus potentiator P3; % fluorescence drop versus neutral controls | activity (quench increase), % at 7.58 µM | 350,000 compounds, 0.36% hits | AID 720511, 2013;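 active means mean added fluorescence quench of at least 8% versus neutral control, with both replicates also reaching 8%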;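 further: cells transiently co-express mutant CFTR-F508del with the halide-sensitive YFP; corrector assay measuring rescue of mutant channel to the surface after 24 h compound exposure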
Each line names hits and unclear results; the compound was inactive in the other large screens.

CCOC(=O)CC1C(=O)NCCN1Cc1cccs1 (configuration not stated)	FGF22 binding 43.2
C[C@H](CO)N1C[C@H](C)[C@@H](CN(C)S(C)(=O)=O)Oc2ccc(NC(=O)C3CC3)cc2CC1=O	none (no result: dFosB act)
CCOC(=O)c1ccc(S(=O)(=O)N2CCN(C(=O)c3nn(C)c(=O)c4ccccc34)CC2)cc1	FGF22 binding 43.1
CCOC(=O)c1cc2c(=Cc3ccc(N(C)C)cc3)c3ccccc3n2[n+]1C	dFosB act 46, F508del corr 9.9
CC[n+]1c(/C=C/C=C/N(C(C)=O)c2ccccc2)sc2cc(OC)ccc21	S100A4 MyoIIA 199.4 (no result: dFosB act, F508del corr)
O=C(O)C1CN(c2ncccc2[N+](=O)[O-])C1	FGF22 binding 43
CC1(C)OC2OC(C(=O)N/N=C/c3ccccc3F)C3OC(C)(C)OC3C2O1 (configuration not stated)	FGF22 binding 44
COc1ccc(C(=O)N2CCCC(CCC(=O)NCc3ccc(F)c(F)c3)C2)o1 (configuration not stated)	FGF22 binding 43 (no result: F508del corr)
O=C(COC(=O)c1ccc(Cl)nc1)c1ccc2c(c1)OCCO2	FGF22 binding 43
CN1c2ccc(-c3ccccc3F)cc2[C@@H]2[C@@H](CCN2C(=O)Cc2ccccn2)[C@@H]1CO	none (no result: dFosB act)
CN1CCN(NC(=S)NC(C)(C)CC(C)(C)C)CC1	FGF22 binding 43
CCN1/C(=C/c2ccc3cc(C)ccc3[n+]2CC)Sc2cc(C)c(C)cc21	none
O=C(O)C1C(c2ccccc2)c2ccccc2C(O)C1CO (configuration not stated)	FGF22 binding 43
O=C1c2ccccc2NC2(CCCC2)N1NS(=O)(=O)c1ccccc1	none
O=C(C[C@@H]1CC[C@H]2[C@@H](COC[C@@H](O)CN2S(=O)(=O)c2ccc(F)cc2)O1)NCC1CCCCC1	none (no result: dFosB act)
NCc1cc2c3c(c1)CCCN3CCC2	dFosB act 40.2
Cc1cc(C)cc(OCC(=O)Nc2ccc3c(c2)OCCO3)c1	FGF22 binding 43
COc1cc(/C=C2\SC(=S)N(NC(=O)c3ccc(O)c(OC)c3)C2=O)ccc1O	dFosB act inconclusive
COc1cc(C(c2sc3nc(C)nn3c2O)N2CCOCC2)cc(OC)c1OC (configuration not stated)	none
COc1cc(OC)c2c(-c3cccc(-c4ccc(C(C)=O)cc4)c3)cc(=O)oc2c1	none (no result: FGF22 binding, S100A4 MyoIIA, F508del corr)
C[C@H](NC(=O)C[C@@H]1C[C@H]2c3cc(NC(=O)Nc4ccc(C(F)(F)F)cc4)ccc3O[C@H]2[C@H](CO)O1)c1ccccc1	none (no result: dFosB act)
C/C=C/c1ccc2c(c1)O[C@H](CN(C)C(C)=O)[C@@H](C)CN([C@@H](C)CO)S2(=O)=O	none (no result: dFosB act)
Cc1cccc(NC(=O)CNC(=O)COc2cc(F)ccc2[N+](=O)[O-])c1C	FGF22 binding 43 (no result: F508del corr)
CCCCNC(=O)COCc1cc(-c2ccc3c(c2)OCO3)on1	none
COCC(=O)Nc1ccc2c(c1)[C@H]1C[C@@H](CC(=O)N[C@@H](C)c3ccccc3)O[C@@H](CO)[C@H]1O2	none (no result: dFosB act)
CC(=O)c1cccc(NC(=O)CSc2n[nH]c(=O)n2C2CC2)c1	FGF22 binding 43
CCN1C(C)=C(C)S/C1=C1\SC(=S)N(C2CCCCC2)C1=O	FGF22 binding 44.1
CCN(CC)C(=O)C1=C(C)N(Cc2ccccc2)C(=O)C(CC(=O)NC2CCCCC2)C1 (configuration not stated)	FGF22 binding 44 (no result: dFosB act)
O=C(NCCCN1CCOCC1)c1sc2cc(Cl)ccc2c1Cl	F508del corr 10.5
CO[C@@H]1CN(C)C(=O)c2ccc(NC(=O)Nc3cccc(F)c3)cc2OC[C@@H](C)N(C(=O)C2CC2)C[C@@H]1C	none (no result: dFosB act, FGF22 binding, S100A4 MyoIIA)
Cc1ccc(-c2cnc3c(c2)C(=O)N([C@H](C)CO)C[C@@H](C)[C@H](CN(C)C(=O)c2ccccc2)O3)cc1	none (no result: dFosB act)
COCCNC(=O)C(C)OC(=O)C1=Cc2ccccc2OC1 (configuration not stated)	none
COc1ccc(Nc2c3c(nc4ccccc24)CCCC3)cc1OC	none
COc1ccc([C@H]2C[C@H]3C(Br)=CC2C(=O)[C@]32CO2)cc1OC	none (no result: dFosB act)
COc1ccc(NS(=O)(=O)c2cc([N+](=O)[O-])ccc2N/N=C/c2c(C)[nH]c3ccccc23)cc1	none
Cc1noc(C)c1NC(=O)Nc1ccc2c(c1)C(=O)N([C@H](C)CO)C[C@@H](C)[C@@H](CN(C)Cc1ccc(C(F)(F)F)cc1)OCCCC[C@@H](C)O2	none (no result: dFosB act)
N#CC(C#N)=C1C=C2C=C(N3CCCCCC3)CCC2CC1 (configuration not stated)	F508del corr 67
Cc1ccc(S(=O)(=O)Nc2ccc3c(c2)C(=O)N([C@H](C)CO)C[C@@H](C)[C@@H](CN(C)S(=O)(=O)c2ccc(C)cc2)OCCCC[C@@H](C)O3)cc1	S100A4 MyoIIA 103 (no result: dFosB act)
COc1ccc(-c2ccc3n(c2=O)C[C@@H]2[C@@H](CO)[C@H](C(=O)N(C)C)[C@H]3N2Cc2ccncc2)cc1	none (no result: dFosB act)
Cc1cc(NC(=O)COn2nnc3ccc(S(C)(=O)=O)cc32)ccc1Br	none
O=C(O)CC1C(=O)NCCN1Cc1cccs1 (configuration not stated)	none
CC1(C)C(C=C(Cl)Cl)C1C(=O)N/N=C/c1ccccc1F (configuration not stated)	none
CCCNC(=O)N1[C@H](C#N)[C@H](c2ccc(C#Cc3ccc(F)cc3)cc2)[C@@H]1CO	F508del corr 8.4 (no result: dFosB act)
c1cc2c3c(cccc3c1)NC1(CCCCC1)N2	dFosB act 40
Cc1cc(C)cc(OCC(=O)Nc2ccc(N3CCCC3)cc2)c1	dFosB act 65 (no result: FGF22 binding, S100A4 MyoIIA, F508del corr)
CCOP(=O)(OCC)c1nc(-c2ccccc2Cl)oc1N1CCOCC1	FGF22 binding 44.5
C[C@@H]1CN([C@H](C)CO)S(=O)(=O)c2ccc(C#Cc3ccccc3)cc2O[C@H]1CN(C)C(=O)CN(C)C	none (no result: dFosB act)
O=C(COC(=O)CNC(=O)c1ccccc1F)Nc1cccnc1Cl	FGF22 binding 43
CNc1ccccc1C(C)(C)c1cc(-c2cccc(Br)c2)no1	dFosB act inconclusive, FGF22 binding 43.3
CC(=O)NC(c1ccc(Cl)cc1Cl)c1ccc2cccnc2c1O (configuration not stated)	F508del corr 10
N#C[C@H]1[C@H](c2ccccc2C2=CCCCC2)[C@H](CO)N1C(=O)NC1CCCC1	none (no result: dFosB act)
Cc1ccc(S(=O)(=O)Nc2ccc3c(c2)C(=O)N([C@H](C)CO)C[C@@H](C)[C@H](CN(C)Cc2ccc(-c4ccccc4)cc2)O3)cc1	none (no result: dFosB act)
C[C@@H]1CN([C@H](C)CO)C(=O)Cc2cc(NS(=O)(=O)c3ccc(Cl)cc3)ccc2O[C@@H]1CN(C)Cc1ccncc1	none (no result: dFosB act)
CC(=C\c1ccccc1)/C=C1/SC(=O)N(CCCC(=O)Nc2ccc(C(=O)O)cc2)C1=O	none
C[C@@H]1CN([C@@H](C)CO)C(=O)c2cc(NC(=O)Cc3ccccc3)ccc2O[C@@H]1CN(C)C(=O)Nc1ccc(C(F)(F)F)cc1	none (no result: dFosB act, FGF22 binding)
O=c1c2ccccc2n(Cc2ccccc2F)c(=O)n1Cc1ccccc1F	none (no result: FGF22 binding, S100A4 MyoIIA, F508del corr)
Cc1ccc(/C=N\NC(=O)COc2ccc(C)cc2[N+](=O)[O-])cc1	FGF22 binding 43
Cc1ccccc1S(=O)(=O)N1C[C@@H](O)COC[C@H]2O[C@H](CC(=O)N3CCOCC3)CC[C@@H]21	none (no result: dFosB act)
